Source: PubChem (several laboratories)
The list is not random: actives were taken first. Their share in the collection is about 9.6%.
HCT116 PTEN-null = growth suppressors of cells with PTEN tumor suppressor deletion; viability, % at 10 µM; 1.2% of 140,000 active; HCT116 PTEN-null viability, CellTiter-Glo, 60 h; hits give low values;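 active = viability at or below a set limit, 4 SD under the median of all tested compounds, cut at about 3.7% in these data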;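 note: PTEN knockout HCT116 line with beta catenin targeted HCT116 as companion control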
PMI act satM6P = activators of human phosphomannose isomerase at near-saturating mannose 6-phosphate; 0.34% of 190,000 active; AID 1216; activation factor at 20 µM; coupled PMI enzyme assay, resazurin fluorescence, 20 min; hits give high values; 1 = untreated enzyme, 0 = substrate-free blank;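 active = activation factor of 2 or more at 20 µM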
Target sequence (P34949 whole entry, looked up): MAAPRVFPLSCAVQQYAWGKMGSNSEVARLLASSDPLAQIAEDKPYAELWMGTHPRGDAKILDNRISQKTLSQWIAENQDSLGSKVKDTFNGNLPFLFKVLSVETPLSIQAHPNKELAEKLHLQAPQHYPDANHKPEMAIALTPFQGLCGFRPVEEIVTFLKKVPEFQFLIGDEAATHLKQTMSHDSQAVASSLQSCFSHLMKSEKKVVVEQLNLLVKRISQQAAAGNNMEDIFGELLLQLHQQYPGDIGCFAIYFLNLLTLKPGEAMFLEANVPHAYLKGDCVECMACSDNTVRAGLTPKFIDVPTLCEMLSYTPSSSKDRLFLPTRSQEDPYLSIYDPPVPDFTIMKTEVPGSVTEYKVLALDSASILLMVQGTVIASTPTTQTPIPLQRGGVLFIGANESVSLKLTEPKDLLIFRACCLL
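Test system: human phosphomannose isomerase with PGI, G6PDH, diaphorase coupling enzymes / Doses: 20 µM compound, 1% DMSO / Times: enzyme reaction with compound 20 min at room temperature / Measured by: Diaphorase-driven resazurin-to-resorufin fluorescence, excitation 544, emission 590 nm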
L major viab = Leishmania major promastigote growth inhibition; AID 1063; 9% of 200,000 active; Leishmania major promastigotes, resazurin fluorescence viability; inhibition, % at 10 µM; in the data active = inhibition above about 50%;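 note: promastigotes grown with compound for 44 hours at 28 °C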
PMI activator = increases human mannose-6-phosphate isomerase activity; P34949; purified human PMI, coupled resazurin fluorescence, 20 min; hits give high values; 1 = vehicle control, 0 substrate-free wells; activation factor at 20 µM; 0.005% of 190,000 active; AID 1214;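 active = activation factor of 2 or more at 20 µM, relative to plate controls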
bCat KO growth = beta-catenin-lacking colon tumor cell growth suppression. HCT116 beta-catenin knockout viability, CellTiter-Glo, 60 h; hits give low values. viability, % at 10 µM. 1.5% of 140,000 active. AID 818;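 active = viability at or under a set limit, the compound median less 4 SD, cut at about 6% in these data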;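 note: 0% = Hyamine 1622 control at 20 µM and 100% = untreated cell control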
The depositor's hits bear a star.

How did CCc1nnc(NC(=O)C2Cc3ccccc3CN2S(=O)(=O)CC)s1 (configuration not stated) do in these assays?
PMI act satM6P: 1; L major viab: -1.7; PMI activator: 1.1

How did Cc1ccc(-c2noc(CSc3nnc(Cc4ccccc4)n3-c3cccc(C)c3)n2)cc1 do in these assays?
HCT116 PTEN-null: 66.2; PMI act satM6P: 0.9; L major viab: 80.2*; PMI activator: 0.8; bCat KO growth: 66.2

Results for CC(=O)c1cn(C)c(=O)[nH]c1=O ?
PMI act satM6P: 1; L major viab: 3.1; PMI activator: 1

What do the screens show for `CC(C)CN(C(=O)c1nn(C)c(=O)c2ccccc12)c1nc2ccccc2s1`?
HCT116 PTEN-null: 79.1; PMI act satM6P: 0.9; L major viab: 51.5*; PMI activator: 0.9; bCat KO growth: 69.0

How did Cc1cc(C2=NNC(=Nc3ccccc3)SC2)c(C)n1C do in these assays?
PMI act satM6P: 2*; L major viab: -6.5; PMI activator: 1.8

Results for CC(=O)N=c1n(C)c2ccccc2n1CCOc1ccccc1 ?
HCT116 PTEN-null: 102.3; PMI act satM6P: 1; L major viab: -5.6; PMI activator: 1; bCat KO growth: 105.0

How did CC(C)NC(=O)c1cnc(N2CCN(c3ccccn3)CC2)c2ccccc12 do in these assays?
HCT116 PTEN-null: 86.1; PMI act satM6P: 1; L major viab: 3.3; PMI activator: 1; bCat KO growth: 85.4

What do the screens show for `CCn1c(Cc2ccc(OC)cc2)nnc1SCC(=O)Nc1cccc(C(=O)OC)c1`?
HCT116 PTEN-null: 0.6*; PMI act satM6P: 1.2; L major viab: 22.1; PMI activator: 1.2; bCat KO growth: 0.9*

Results for Cc1ccc(-c2nnc(-c3ccccc3)o2)cc1 ?
HCT116 PTEN-null: 79.7; PMI act satM6P: 1; L major viab: -3.3; PMI activator: 1; bCat KO growth: 77.7

What do the screens show for `O=c1c2ccccc2[nH]c(=S)n1CCCN1CCN(C2CCCCC2)CC1`?
HCT116 PTEN-null: 75.8; PMI act satM6P: 0.9; L major viab: 97.6*; PMI activator: 0.9; bCat KO growth: 72.0

Results for COc1ccccc1-c1c(C)nn2c(N3CCCCCC3)cc(C)nc12 ?
HCT116 PTEN-null: 3.2*; PMI act satM6P: 0.8; L major viab: 79.1*; PMI activator: 0.8; bCat KO growth: 2.6*

Results for C=CCc1ccccc1OCC(=O)N/N=C/c1ccc(OC(C)=O)cc1OC(C)=O ?
HCT116 PTEN-null: 12.2; PMI act satM6P: 1.2; L major viab: 97.8*; PMI activator: 1.1; bCat KO growth: 13.8

Results for COc1ccc2c(CC(=O)Nc3ccc(OC)c(NS(=O)(=O)c4ccc(F)cc4)c3)coc2c1 ?
HCT116 PTEN-null: 84.3; PMI act satM6P: 0.9; L major viab: 57.5*; PMI activator: 0.9; bCat KO growth: 94.1

Results for COc1ccc2cc(C(=O)Nc3ccc(S(N)(=O)=O)cc3)sc(=O)c2c1OC ?
PMI act satM6P: 1; L major viab: -5.5; PMI activator: 0.9

How did Cc1ccc2nc(-c3ccc(SCC(=O)Nc4nc(C)cs4)nc3)[nH]c2c1 do in these assays?
HCT116 PTEN-null: 92.8; PMI act satM6P: 1; L major viab: 53.2*; PMI activator: 0.9; bCat KO growth: 95.3

What do the screens show for `COC(=O)c1cccc(OCC(O)Cn2ccnc2)c1` (configuration not stated)?
HCT116 PTEN-null: 102.0; PMI act satM6P: 1; L major viab: -0.3; PMI activator: 1; bCat KO growth: 100.3

What do the screens show for `N=c1n(CCOc2ccccc2)c2ccccc2n1CCN1CCOCC1`?
HCT116 PTEN-null: 82.6; PMI act satM6P: 1; L major viab: 4.4; PMI activator: 1; bCat KO growth: 79.6

What do the screens show for `C/C(=N\Nc1ncc(Cl)cc1Cl)c1ccccn1`?
PMI act satM6P: 1; L major viab: 100.5*; PMI activator: 1.1
